From ChEMBL document CHEMBL4818993, “Installation of an aryl boronic acid function into the external section of N-aryl-oxazolidinones: Synthesis and antimicrobial evaluation” (2021)
Converted amounts (≈) assume the structure as drawn.

What was measured:
Escherichia coli = assay: Antibacterial activity against Escherichia coli JW5503 delta tolC mutant assessed as inhibition of bacterial growth measured after 24 hrs; settings: JW5503, 24 h
Enterococcus faecium [1] = assay: Antibacterial activity against vancomycin resistant Enterococcus faecium 700221 assessed as inhibition of bacterial growth measured after 24 hrs; format: functional
Enterococcus faecalis [2] = assay: Antibacterial activity against vancomycin resistant Enterococcus faecalis 51575 assessed as inhibition of bacterial growth measured after 24 hrs; format: functional
Enterococcus faecium [3] = assay: Antibacterial activity against Enterococcus faecium 35667 assessed as inhibition of bacterial growth measured after 24 hrs; format: functional
Staphylococcus aureus [4] = assay: Antibacterial activity against Methicillin resistant Staphylococcus aureus 43300 assessed as inhibition of bacterial growth measured after 24 hrs; format: functional
Enterococcus faecalis [5] = assay: Antibacterial activity against Enterococcus faecalis 29212 assessed as inhibition of bacterial growth measured after 24 hrs; settings: Enterococcus faecalis, 29212, 24 h
Staphylococcus aureus [6] = assay: Antibacterial activity against Staphylococcus aureus 29213 assessed as inhibition of bacterial growth measured after 24 hrs; format: functional
[7] = Efflux ratio of MIC for Escherichia coli 25922 to MIC for Escherichia coli JW5503; format: functional
Procedure, shortened: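 Ratio of the MIC against wild-type E. coli ATCC 25922 to the MIC against the tolC deletion mutant JW5503. Both MICs were read after 24 h, n = 3. Not determined when the MIC was >50 μM for both strains.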

Structure (SMILES) | MIC (Escherichia coli) [µM] | MIC (Enterococcus faecium [1]) [µM] | MIC (Enterococcus faecalis [2]) [µM] | MIC (Enterococcus faecium [3]) [µM] | MIC (Staphylococcus aureus [4]) [µM] | MIC (Enterococcus faecalis [5]) [µM] | MIC (Staphylococcus aureus [6]) [µM] | Ratio [7]
CC(=O)NC[C@H]1CN(c2ccc(-c3ccc(OC(=O)c4ccc(B(O)O)cc4)cc3)c(F)c2)C(=O)O1 | > 50 | > 50 | > 50 | > 50 | > 50 | > 50 | > 50 | –
O=C(O)c1cn(C2CC2)c2cc(N3CCNCC3)c(F)cc2c1=O [CIPROFLOXACIN] | – | – | 3 (≈ 0.994 µg/mL) | – | – | – | 1.5 (≈ 0.497 µg/mL) | –
CC(=O)NC[C@H]1CN(c2ccc(-c3ccc(CN)cc3)c(F)c2)C(=O)O1 | 6.25 (≈ 2.23 µg/mL) | 1.56 (≈ 0.558 µg/mL) | 1.56 (≈ 0.558 µg/mL) | 0.78 (≈ 0.279 µg/mL) | 3.13 (≈ 1.12 µg/mL) | 1.56 (≈ 0.558 µg/mL) | 3.13 (≈ 1.12 µg/mL) | > 8
CC(=O)NC[C@H]1CN(c2ccc(-c3ccc(COC(=O)c4cccc(B(O)O)c4)cc3)c(F)c2)C(=O)O1 | 3.13 (≈ 1.58 µg/mL) | > 50 | 0.78 (≈ 0.395 µg/mL) | > 50 | 0.78 (≈ 0.395 µg/mL) | > 50 | 1.56 (≈ 0.79 µg/mL) | > 16
CC(=O)NCC1CN(c2ccc(-c3ccc(COC(=O)c4ccc(B(O)O)cc4Cl)cc3)c(F)c2)C(=O)O1 (stereo not drawn) | 25 (≈ 13.5 µg/mL) | 3.13 (≈ 1.69 µg/mL) | 3.13 (≈ 1.69 µg/mL) | 3.13 (≈ 1.69 µg/mL) | 3.13 (≈ 1.69 µg/mL) | 3.13 (≈ 1.69 µg/mL) | 3.13 (≈ 1.69 µg/mL) | > 2
CC(=O)NCC1CN(c2ccc(-c3ccc(COC(=O)c4ccccc4)cc3)c(F)c2)C(=O)O1 (stereo not drawn) | > 50 | 3.13 (≈ 1.45 µg/mL) | 3.13 (≈ 1.45 µg/mL) | 6.25 (≈ 2.89 µg/mL) | 3.13 (≈ 1.45 µg/mL) | 3.13 (≈ 1.45 µg/mL) | 3.13 (≈ 1.45 µg/mL) | –
CC(=O)NC[C@H]1CN(c2ccc(N3CCOCC3)c(F)c2)C(=O)O1 [LINEZOLID] | 75 (≈ 25.3 µg/mL) | 6.25 (≈ 2.11 µg/mL) | 6.25 (≈ 2.11 µg/mL) | 12.5 (≈ 4.22 µg/mL) | 6.25 (≈ 2.11 µg/mL) | 6.25 (≈ 2.11 µg/mL) | 6.25 (≈ 2.11 µg/mL) | > 1
CC(=O)NC[C@H]1CN(c2ccc(-c3cccc(COC(=O)c4ccc(B(O)O)cc4)c3)c(F)c2)C(=O)O1 | 3.13 (≈ 1.58 µg/mL) | 0.78 (≈ 0.395 µg/mL) | 0.39 (≈ 0.197 µg/mL) | 0.78 (≈ 0.395 µg/mL) | 0.78 (≈ 0.395 µg/mL) | 0.78 (≈ 0.395 µg/mL) | 0.78 (≈ 0.395 µg/mL) | > 16
CC(=O)NCC1CN(c2ccc(-c3ccc(COC(=O)c4ccc(B(O)O)cc4F)cc3)c(F)c2)C(=O)O1 (stereo not drawn) | 25 (≈ 13.1 µg/mL) | 1.56 (≈ 0.818 µg/mL) | 1.56 (≈ 0.818 µg/mL) | 1.56 (≈ 0.818 µg/mL) | 1.56 (≈ 0.818 µg/mL) | 1.56 (≈ 0.818 µg/mL) | 1.56 (≈ 0.818 µg/mL) | > 2
CC(=O)NC[C@H]1CN(c2ccc(-c3cccc(CO)c3)c(F)c2)C(=O)O1 | 3.13 (≈ 1.12 µg/mL) | 1.56 (≈ 0.559 µg/mL) | 3.13 (≈ 1.12 µg/mL) | 1.56 (≈ 0.559 µg/mL) | 1.56 (≈ 0.559 µg/mL) | 1.56 (≈ 0.559 µg/mL) | 3.13 (≈ 1.12 µg/mL) | > 16
CC(=O)NC[C@H]1CN(c2ccc(-c3ccc(CO)cc3)c(F)c2)C(=O)O1 | 1.56 (≈ 0.559 µg/mL) | 0.78 (≈ 0.28 µg/mL) | 0.78 (≈ 0.28 µg/mL) | 0.78 (≈ 0.28 µg/mL) | 0.78 (≈ 0.28 µg/mL) | 0.78 (≈ 0.28 µg/mL) | 1.56 (≈ 0.559 µg/mL) | > 32
O=C(O)c1ccc(B(O)O)cc1 | > 50 | > 50 | > 50 | > 50 | > 50 | > 50 | > 50 | –
CC(=O)NC[C@H]1CN(c2ccc(-c3ccc(O)cc3)c(F)c2)C(=O)O1 | 1.56 (≈ 0.537 µg/mL) | 0.39 (≈ 0.134 µg/mL) | 0.39 (≈ 0.134 µg/mL) | 0.78 (≈ 0.269 µg/mL) | 0.78 (≈ 0.269 µg/mL) | 0.39 (≈ 0.134 µg/mL) | 0.78 (≈ 0.269 µg/mL) | > 32
CC(=O)NCC1CN(c2ccc(-c3ccc(COC(=O)c4ccc(B(O)O)c(F)c4)cc3)c(F)c2)C(=O)O1 (stereo not drawn) | 12.5 (≈ 6.55 µg/mL) | 1.56 (≈ 0.818 µg/mL) | 0.78 (≈ 0.409 µg/mL) | 1.56 (≈ 0.818 µg/mL) | 1.56 (≈ 0.818 µg/mL) | 1.56 (≈ 0.818 µg/mL) | 1.56 (≈ 0.818 µg/mL) | > 4
CC(=O)NCC1CN(c2ccc(-c3ccc(COC(=O)c4ccc(B(O)O)c(Cl)c4)cc3)c(F)c2)C(=O)O1 (stereo not drawn) | 25 (≈ 13.5 µg/mL) | 1.56 (≈ 0.844 µg/mL) | 1.56 (≈ 0.844 µg/mL) | 1.56 (≈ 0.844 µg/mL) | 1.56 (≈ 0.844 µg/mL) | 1.56 (≈ 0.844 µg/mL) | 1.56 (≈ 0.844 µg/mL) | > 2
CC(=O)NC[C@H]1CN(c2ccc(-c3ccc(CNC(=O)c4ccc(B(O)O)cc4)cc3)c(F)c2)C(=O)O1 | 0.78 (≈ 0.394 µg/mL) | 0.39 (≈ 0.197 µg/mL) | 0.39 (≈ 0.197 µg/mL) | 0.39 (≈ 0.197 µg/mL) | 0.78 (≈ 0.394 µg/mL) | 0.39 (≈ 0.197 µg/mL) | 0.78 (≈ 0.394 µg/mL) | > 64
CC(=O)NCC1CN(c2ccc(-c3ccc(COC(=O)c4ccc(B(O)O)cc4)cc3)c(F)c2)C(=O)O1 (stereo not drawn) | 6.25 (≈ 3.16 µg/mL) | 1.56 (≈ 0.79 µg/mL) | 1.56 (≈ 0.79 µg/mL) | 3.23 (≈ 1.64 µg/mL) | 1.56 (≈ 0.79 µg/mL) | 3.13 (≈ 1.58 µg/mL) | 3.13 (≈ 1.58 µg/mL) | > 8
CC(=O)NC[C@H]1CN(c2ccc(-c3ccc(CNC(=O)c4cccc(B(O)O)c4)cc3)c(F)c2)C(=O)O1 | 0.78 (≈ 0.394 µg/mL) | 0.78 (≈ 0.394 µg/mL) | 0.39 (≈ 0.197 µg/mL) | 0.78 (≈ 0.394 µg/mL) | 0.78 (≈ 0.394 µg/mL) | 0.39 (≈ 0.197 µg/mL) | 0.78 (≈ 0.394 µg/mL) | > 64
CC(=O)NC[C@H]1CN(c2ccc(-c3ccc(COC(=O)c4ccc(B(O)O)cc4)cc3)c(F)c2)C(=O)O1 | 3.13 (≈ 1.58 µg/mL) | 0.39 (≈ 0.197 µg/mL) | 0.39 (≈ 0.197 µg/mL) | 0.78 (≈ 0.395 µg/mL) | 0.78 (≈ 0.395 µg/mL) | 0.78 (≈ 0.395 µg/mL) | 0.78 (≈ 0.395 µg/mL) | > 16
